# Results: ChEMBL document CHEMBL1139314, “Discovery and structure-activity relationships of 4-aminoquinazoline derivatives, a novel class of opioid receptor like-1 (ORL1) antagonists” (Bioorg Med Chem, 2009)
# The source made the active and inactive calls. No cut-off for these calls is given here.
# Assays:
# Mu-type opioid receptor [1] = molecular target: Mu-type opioid receptor (Rattus norvegicus, UniProt P33535); assay: Displacement of [3H]diprenorphine from rat mu opioid receptor expressed in CHO-K1 cells; assay type: cell-based
# Chain of Mu-type opioid receptor (Rattus norvegicus, UniProt P33535) (P33535 whole entry): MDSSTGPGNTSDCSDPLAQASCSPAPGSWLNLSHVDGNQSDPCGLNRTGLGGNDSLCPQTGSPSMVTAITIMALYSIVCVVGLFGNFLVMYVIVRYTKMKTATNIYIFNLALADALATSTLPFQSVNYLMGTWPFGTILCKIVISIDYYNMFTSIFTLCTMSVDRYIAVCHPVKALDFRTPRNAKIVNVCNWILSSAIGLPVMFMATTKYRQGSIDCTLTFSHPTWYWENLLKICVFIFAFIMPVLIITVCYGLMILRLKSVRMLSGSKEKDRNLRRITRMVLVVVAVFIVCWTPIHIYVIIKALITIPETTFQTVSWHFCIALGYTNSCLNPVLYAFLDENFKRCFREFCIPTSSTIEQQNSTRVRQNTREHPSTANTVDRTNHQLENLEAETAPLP
# Method in brief: (§1)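 Competition binding used membranes from stably transfected CHO-K1 cells. The radioligand was leucyl-[3H]nociceptin for ORL1 and [3H]diprenorphine for mu, delta and kappa. Nonspecific binding was defined with unlabeled nociceptin (ORL1), naloxone (mu), naltrindole (delta) or naloxone benzoylhydrazone (kappa). Incubation was 1 h at 25 °C in 50 mM Tris-HCl pH 7.8 with 5 mM MgCl2, 1 mM EGTA and 0.1% BSA. Samples were filtered on PEI-soaked GF/B filters and counted. Ki was derived by Cheng–Prusoff.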
# [2] = Displacement of [3H]nociceptin from human ORL1 receptor expressed in CHO-K1 cells; assay type: cell-based; method in brief: as §1
# [3] = Selectivity ratio of Ki for rat mu opioid receptor to Ki for human ORL1 receptor
# Method in brief: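 Membranes came from CHO-K1 cells expressing rat mu opioid receptor ([3H]diprenorphine; naloxone defines nonspecific binding) or human ORL1 ([3H]nociceptin; unlabeled nociceptin). Ki values were calculated by Cheng–Prusoff.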
# [4] = molecular target: Delta-type opioid receptor (Rattus norvegicus, UniProt P33533); assay: Displacement of [3H]diprenorphine from rat delta opioid receptor expressed in CHO-K1 cells; assay type: cell-based; method in brief: as §1
# Chain of Delta-type opioid receptor (P33533 whole entry): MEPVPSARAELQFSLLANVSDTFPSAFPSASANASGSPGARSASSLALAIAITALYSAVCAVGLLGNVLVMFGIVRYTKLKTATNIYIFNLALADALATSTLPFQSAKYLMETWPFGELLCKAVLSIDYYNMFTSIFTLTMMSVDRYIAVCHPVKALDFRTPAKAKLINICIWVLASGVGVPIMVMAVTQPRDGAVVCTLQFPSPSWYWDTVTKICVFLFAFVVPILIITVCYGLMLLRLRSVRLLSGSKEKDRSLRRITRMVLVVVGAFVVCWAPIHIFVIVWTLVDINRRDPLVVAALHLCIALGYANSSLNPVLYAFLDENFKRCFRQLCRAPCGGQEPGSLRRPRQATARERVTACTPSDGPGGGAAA
# [5] = molecular target: Kappa-type opioid receptor (Rattus norvegicus, UniProt P34975); assay: Displacement of [3H]diprenorphine from rat kappa opioid receptor expressed in CHO-K1 cells; assay type: cell-based; method in brief: as §1
# Chain of Kappa-type opioid receptor (P34975 whole entry): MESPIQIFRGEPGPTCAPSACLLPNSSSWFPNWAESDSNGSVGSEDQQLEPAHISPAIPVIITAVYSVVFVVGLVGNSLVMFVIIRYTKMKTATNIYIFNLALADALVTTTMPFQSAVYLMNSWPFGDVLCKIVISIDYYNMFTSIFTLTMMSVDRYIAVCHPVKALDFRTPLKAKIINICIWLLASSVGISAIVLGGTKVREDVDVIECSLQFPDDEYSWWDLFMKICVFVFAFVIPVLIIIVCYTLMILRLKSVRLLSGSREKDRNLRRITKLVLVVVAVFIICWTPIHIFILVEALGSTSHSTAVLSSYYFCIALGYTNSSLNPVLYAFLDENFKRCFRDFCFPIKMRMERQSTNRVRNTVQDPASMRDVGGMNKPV
# Mu-type opioid receptor [6] = molecular target: Mu-type opioid receptor (Homo sapiens, UniProt P35372); assay: Displacement of [3H]diprenorphine from human mu opioid receptor expressed in CHO-K1 cells; assay type: cell-based; method in brief: as §1
# Chain of Mu-type opioid receptor (Homo sapiens, UniProt P35372) (P35372 whole entry): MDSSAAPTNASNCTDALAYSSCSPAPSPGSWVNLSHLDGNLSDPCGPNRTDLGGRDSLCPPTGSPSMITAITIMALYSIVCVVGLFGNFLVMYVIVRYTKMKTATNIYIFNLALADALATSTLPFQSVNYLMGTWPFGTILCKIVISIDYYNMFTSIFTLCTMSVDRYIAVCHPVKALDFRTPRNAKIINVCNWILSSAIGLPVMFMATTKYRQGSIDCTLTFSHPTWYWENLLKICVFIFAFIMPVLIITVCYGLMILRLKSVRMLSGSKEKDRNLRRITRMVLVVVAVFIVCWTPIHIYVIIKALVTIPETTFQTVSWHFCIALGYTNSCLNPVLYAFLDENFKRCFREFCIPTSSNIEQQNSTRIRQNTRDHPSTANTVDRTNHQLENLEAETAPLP
# [7] = Antagonist activity at human ORL1 receptor expressed in CHO-K1 cells assessed as inhibition of cAMP accumulation
# CHO-K1 = assay: Antagonist activity at human ORL1 receptor expressed in CHO-K1 cells assessed as inhibition of forskolin-stimulated cAMP accumulation; assay type: functional, cell-based
# Method in brief: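 CHO-K1 cells stably expressing human ORL1 were preincubated 5 min at 37 °C, 5% CO2, in Krebs-Henseleit solution (pH 7.4) with 0.5 mM IBMX. Forskolin (3 μM final) and test compound (1–1000 nM) were then added with or without nociceptin and incubated 10 min at 37 °C. Cells were lysed, and intracellular cAMP was measured by enzyme immunoassay the same day.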
Ki (Mu-type opioid receptor [1]),Ratio Ki [3],Ki [4],Ki [5],Ki (Mu-type opioid receptor [6]),IC50 [7],Compound,Ki [2],Activity (CHO-K1)
200 nM,0.48,,,,,Cc1ccc2c(NCCCCCCN)nc(/C=C/c3ccc(Cl)cc3)nc2c1,420 nM,
410 nM,3.08,,,,,NCCCCCCNc1nc(/C=C/c2ccc(Cl)cc2)nc2cc3ccccc3cc12,133 nM,
930 nM,1.42,,,,,Cc1cccc2c(NCCCCCCN)nc(/C=C/c3ccc(Cl)cc3)nc12,653 nM,
380 nM,1.3,,,,,CC(C)(C)c1ccc2nc(/C=C/c3ccc(Cl)cc3)nc(NCCCCCCN)c2c1,292 nM,
120 nM,0.51,,,,,Cc1ccc2nc(/C=C/c3ccc(Cl)cc3)nc(NCCCCCCN)c2c1,232 nM,
180 nM,0.47,,,,,NCCCCCCNc1nc(/C=C/c2ccc(Cl)cc2)nc2ccccc12,383 nM,
170 nM,0.21,,,,,Cc1cccc2nc(/C=C/c3ccc(Cl)cc3)nc(NCCCCCCN)c12,808 nM,
380 nM,1.29,,,,,NCCCCCCNc1nc(/C=C/c2ccc(Cl)cc2)nc2ccc(Cl)cc12,294 nM,

# More lines, now with the values behind:
Compound,Ki (Mu-type opioid receptor [1]),Ratio Ki [3],Ki [4],Ki [5],Ki (Mu-type opioid receptor [6]),IC50 [7],Ki [2],Activity (CHO-K1)
Cc1ccc2nc(/C=C/c3ccc(Cl)cc3)nc(N[C@H]3CCCC[C@@H]3N)c2c1 (racemic),180 nM,0.33,,,,,538 nM,
Cc1ccc2nc(/C=C/c3ccc(Cl)cc3)nc(NCCCCNC(=N)N)c2c1,2300 nM,14.4,,,,,160 nM,
Cc1ccc2nc(NC(=O)c3ccc(Cl)cc3)nc(NC3CCCCC3NC(=N)N)c2c1 (racemic),,,4000 nM,1200 nM,310 nM,,2.1 nM,
Cc1ccc2nc(/C=C/c3ccc(Cl)cc3)nc(N[C@H]3CC[C@@H](NC(=N)N)CC3)c2c1,60 nM,0.39,,,,,152 nM,
Cc1ccc2nc(/C=C/c3ccc(Cl)cc3)nc(N[C@H]3CCCC[C@H]3N)c2c1 (racemic),150 nM,0.75,,,,,200 nM,
"Cc1ccc2nc(NC(=O)c3ccc(Cl)cc3)nc(N[C@H]3CCCC[C@H]3NC(=N)N)c2c1 (single isomer, unassigned)",,,4300 nM,510 nM,270 nM,,140 nM,
Cc1ccc2nc(/C=C/c3ccc(Cl)cc3)nc(N[C@H]3CCCC[C@H]3NC(=N)N)c2c1 (racemic),220 nM,5.11,,,,,43 nM,
Cc1ccc2nc(/C=C/c3ccc(Cl)cc3)nc(NCCCCN)c2c1,250 nM,1.29,,,,,194 nM,
"Cc1ccc2nc(NC(=O)c3ccc(Cl)cc3)nc(N[C@@H]3CCCC[C@@H]3NC(=N)N)c2c1 (single isomer, unassigned)",,,3600 nM,2400 nM,330 nM,17 nM,1.4 nM,inactive
Cc1ccc2nc(/C=C/c3ccc(Cl)cc3)nc(N[C@H]3CC[C@@H](N)CC3)c2c1,410 nM,2.53,,,,,162 nM,
Cc1ccc2nc(/C=C/c3ccc(Cl)cc3)nc(N[C@H]3CC[C@H](N)CC3)c2c1,300 nM,0.37,,,,,795 nM,
Cc1ccc2nc(/C=C/c3ccc(Cl)cc3)nc(NCCN)c2c1,240 nM,0.25,,,,,972 nM,
Cc1ccc2nc(/C=C/c3ccc(Cl)cc3)nc(NCCCCCCNC(=N)N)c2c1,300 nM,3.37,,,,,89 nM,
